ChEMBL document CHEMBL1128722, “Mechanism-based isocoumarin inhibitors for human leukocyte elastase. Effect of the 7-amino substituent and 3-alkoxy group in 3-alkoxy-7-amino-4-chloroisocoumarins on inhibitory potency” (J Med Chem, 1995)

Experiments:
[1] = biological target: T1, Neutrophil elastase (Homo sapiens) (UniProt P08246); assay: Second order inactivation rate constant for inhibition of human leukocyte elastase.
T1 sequence (whole entry): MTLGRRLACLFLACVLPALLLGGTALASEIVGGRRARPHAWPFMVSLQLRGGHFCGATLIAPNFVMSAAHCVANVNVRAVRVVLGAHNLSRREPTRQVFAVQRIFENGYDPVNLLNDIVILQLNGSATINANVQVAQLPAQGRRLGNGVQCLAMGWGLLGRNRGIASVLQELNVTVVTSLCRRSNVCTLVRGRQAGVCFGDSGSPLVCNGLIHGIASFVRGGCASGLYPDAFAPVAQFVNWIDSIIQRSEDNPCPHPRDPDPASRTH
Procedure, shortened: (§1)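 Kitz–Wilson incubation method. Enzyme was preincubated with inhibitor (added in DMSO) in 0.1 M HEPES, 0.5 M NaCl, pH 7.5, at 25 °C. Aliquots were taken over time and diluted into pNA substrate: HLE MeO-Suc-Ala-Ala-Pro-Val-pNA (0.2–0.5 mM), PPE Suc-Ala-Ala-Ala-pNA, ChT and Cat G Suc-Val-Pro-Phe-pNA (0.4–0.5 mM). Release was read at 410 nm. kobs/[I] from ln(v0/vt) vs time. Mean of two determinations. Fast rates measured with equimolar inhibitor and enzyme.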

[2] = biological target: T1, Neutrophil elastase (Homo sapiens); assay: Inhibition of human leukocyte elastase.; procedure, shortened: as §1
[3] = biological target: T1, Neutrophil elastase (Homo sapiens); assay: The second order inactivation rate constant expressed as inhibition of human leukocyte elastase (HLE). Inhibitor concentrations were 0.07-710 uM; procedure, shortened: as §1
[4] = biological target: T2, Cathepsin G (Homo sapiens) (UniProt P08311); assay: Inhibition of cathepsin G at 35-710 uM; procedure, shortened: as §1
T2 sequence (whole entry): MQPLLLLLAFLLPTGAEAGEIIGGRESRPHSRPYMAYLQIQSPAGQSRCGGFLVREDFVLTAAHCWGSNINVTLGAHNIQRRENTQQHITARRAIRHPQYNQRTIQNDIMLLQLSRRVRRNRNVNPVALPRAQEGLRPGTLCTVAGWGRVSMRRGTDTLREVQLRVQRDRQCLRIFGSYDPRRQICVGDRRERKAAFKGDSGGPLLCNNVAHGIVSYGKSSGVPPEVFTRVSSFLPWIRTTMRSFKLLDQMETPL

[5] = biological target: T3, Chymotrypsin-like elastase family member 2A (Sus scrofa) (UniProt P08419); assay: The second order inactivation rate constant expressed as inhibition of porcine pancreatic elastase (PPE).Inhibitor concentrations were 0.04-2.0 mM
T3 sequence (whole entry): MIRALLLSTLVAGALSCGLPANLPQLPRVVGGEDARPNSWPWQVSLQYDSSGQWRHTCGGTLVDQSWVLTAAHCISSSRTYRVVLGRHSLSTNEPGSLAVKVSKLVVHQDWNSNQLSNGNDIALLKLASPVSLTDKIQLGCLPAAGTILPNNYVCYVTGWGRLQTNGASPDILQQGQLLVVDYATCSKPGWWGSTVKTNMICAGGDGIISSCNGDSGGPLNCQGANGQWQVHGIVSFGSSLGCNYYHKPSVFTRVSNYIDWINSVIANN

[6] = biological target: T1, Neutrophil elastase (Homo sapiens); assay: Inhibition of human leukocyte elastase(HLE) at 0.7-1.7 uM; procedure, shortened: as §1
[7] = biological target: T2, Cathepsin G (Homo sapiens); assay: Inhibition of cathepsin G(Cat G) at 35-710 uM; procedure, shortened: as §1
[8] = Half-life for hydrolysis was determined from kinetic constant.; format: ADME
Procedure, shortened: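 Spontaneous hydrolysis in 0.1 M HEPES, 0.5 M NaCl, pH 7.5, 10% v/v DMSO final, 25 °C. Inhibitor added from 2.9–5.0 mM DMSO stock. Ring opening followed as absorbance decrease at 385 nm (ε385 = 3300 M⁻¹ cm⁻¹). Half-life from the first-order rate. Two determinations, standard errors ±15% or less.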

[9] = biological target: Chymotrypsinogen A (Bos taurus) (UniProt P00766); assay: The second order inactivation rate constant was expressed as inhibition of chymotrypsin (ChT).Inhibitor concentrations were 360-570 uM; procedure, shortened: as §1
[10] = biological target: T1, Neutrophil elastase (Homo sapiens); assay: The second order inactivation rate constant was expressed as inhibition of human leukocyte elastase (HLE). Inhibitor concentrations were 0.4-4 uM; procedure, shortened: as §1
[11] = biological target: T3, Chymotrypsin-like elastase family member 2A (Sus scrofa); assay: The second order inactivation rate constant was expressed as inhibition of porcine pancreatic elastase (PPE).Inhibitor concentrations were 2-600 uM; procedure, shortened: as §1

SMILES | K obs / 1 [3] | K obs / 1 [5] | also measured
COCCOCCOc1oc(=O)c2cc(N)ccc2c1Cl | – | – | k obs / 1 [1]: 33 M⁻¹ s⁻¹; [I] [2]: 710 µM
O=C(O)c1cccc(N/C(S)=N/c2ccc3c(Cl)c(OCCBr)oc(=O)c3c2)c1 | > 240000 M⁻¹ s⁻¹ | – | K obs / 1 [4]: 320 M⁻¹ s⁻¹
Cc1cccc(C(=O)N[C@@H](Cc2ccccc2)C(=O)Nc2ccc3c(Cl)c(OCCBr)oc(=O)c3c2)c1 | 31000 M⁻¹ s⁻¹ | 3500 M⁻¹ s⁻¹ | –
O=C(Nc1ccccc1)Nc1ccc(C(=O)NC(Cc2ccccc2)C(=O)Nc2ccc3c(Cl)c(OCCBr)oc(=O)c3c2)cc1 (configuration not stated) | 6100 M⁻¹ s⁻¹ | 130 M⁻¹ s⁻¹ | –
CC(C)Oc1oc(=O)c2cc(N)ccc2c1Cl | – | – | k obs / 1 [1]: 2000 M⁻¹ s⁻¹; [I] [2]: 26 µM
CCCOc1oc(=O)c2cc(NC(C)=O)ccc2c1Cl | – | – | k obs / 1 [6]: > 190000 M⁻¹ s⁻¹
O=C(NCc1ccccc1)Nc1ccc2c(Cl)c(OCCBr)oc(=O)c2c1 | 480000 M⁻¹ s⁻¹ | 3010 M⁻¹ s⁻¹ | inhibition [7]: 23%
CC(C)NC(=O)Nc1ccc2c(Cl)c(OCCBr)oc(=O)c2c1 | 646000 M⁻¹ s⁻¹ | 4470 M⁻¹ s⁻¹ | K obs / 1 [4]: 77 M⁻¹ s⁻¹
O=C(N[C@@H](Cc1ccccc1)C(=O)Nc1ccc2c(Cl)c(OCCBr)oc(=O)c2c1)c1ccccc1 | 30000 M⁻¹ s⁻¹ | 11 M⁻¹ s⁻¹ | –
CC(C)(C)OC(=O)N[C@@H](Cc1c[nH]c2ccccc12)C(=O)Nc1ccc2c(Cl)c(OCCBr)oc(=O)c2c1 | 170000 M⁻¹ s⁻¹ | 12 M⁻¹ s⁻¹ | half-life [8]: 26 h
CCCOc1oc(=O)c2cc(N)ccc2c1Cl | – | – | k obs / 1 [1]: 54000 M⁻¹ s⁻¹; [I] [2]: 2.6 µM; half-life [8]: 4.6 h
CC(C)COc1oc(=O)c2cc(N)ccc2c1Cl | – | – | k obs / 1 [1]: 2700 M⁻¹ s⁻¹; [I] [2]: 50 µM
Cc1ccc(C(=O)N[C@@H](Cc2ccccc2)C(=O)Nc2ccc3c(Cl)c(OCCBr)oc(=O)c3c2)cc1 | 49000 M⁻¹ s⁻¹ | 32 M⁻¹ s⁻¹ | –
O=C(Nc1ccc2c(Cl)c(OCCBr)oc(=O)c2c1)NC(c1ccccc1)c1ccccc1 | 4410 M⁻¹ s⁻¹ | 6 M⁻¹ s⁻¹ | –
O=C(Nc1ccc2c(Cl)c(OCCBr)oc(=O)c2c1)Nc1cccc2ccccc12 | 390000 M⁻¹ s⁻¹ | 76 M⁻¹ s⁻¹ | inhibition [7]: 22%
CCCOc1oc(=O)c2cc(NC(=O)CC(C)C)ccc2c1Cl | – | – | k obs / 1 [6]: > 220000 M⁻¹ s⁻¹
O=C(Cc1ccccc1)Nc1ccc2c(Cl)c(OCCCBr)oc(=O)c2c1 | 32400 M⁻¹ s⁻¹ | 28 M⁻¹ s⁻¹ | inhibition [7]: 28%
O=C(Nc1ccccc1)Nc1ccc2c(Cl)c(OCCCBr)oc(=O)c2c1 | – | 4 M⁻¹ s⁻¹ | inhibition [7]: 17%
CC(Br)COc1oc(=O)c2cc(N)ccc2c1Cl (configuration not stated) | 24000 M⁻¹ s⁻¹ | 62 M⁻¹ s⁻¹ | K obs / 1 [4]: 150 M⁻¹ s⁻¹
CCCOc1oc(=O)c2cc(NC(=O)c3cccc([N+](=O)[O-])c3)ccc2c1Cl | – | – | k obs / 1 [6]: > 210000 M⁻¹ s⁻¹
O=C(O)c1ccc(N/C(S)=N/c2ccc3c(Cl)c(OCCBr)oc(=O)c3c2)cc1 | > 390000 M⁻¹ s⁻¹ | – | K obs / 1 [4]: 450 M⁻¹ s⁻¹
COc1oc(=O)c2cc(NC(=O)C(Cc3ccccc3)NC(=O)c3cccc(NC(=O)Nc4ccccc4)c3)ccc2c1Cl (configuration not stated) | – | – | k obs / 1 [9]: 110 M⁻¹ s⁻¹; k obs / 1 [10]: 28000 M⁻¹ s⁻¹; k obs / 1 [11]: 54 M⁻¹ s⁻¹
CCCOc1oc(=O)c2cc(NC(=O)CCc3ccccc3)ccc2c1Cl | – | – | k obs / 1 [6]: > 250000 M⁻¹ s⁻¹
C[C@@H](NC(=O)Nc1ccc2c(Cl)c(OCCBr)oc(=O)c2c1)c1cccc2ccccc12 | 310000 M⁻¹ s⁻¹ | 20 M⁻¹ s⁻¹ | half-life [8]: > 48 h
C[C@H](NC(=O)Nc1ccc2c(Cl)c(OCCBr)oc(=O)c2c1)c1ccccc1 | > 440000 M⁻¹ s⁻¹ | 9900 M⁻¹ s⁻¹ | K obs / 1 [4]: 77 M⁻¹ s⁻¹
CC(=O)Nc1ccc2c(Cl)c(OCCCBr)oc(=O)c2c1 | 24400 M⁻¹ s⁻¹ | 24 M⁻¹ s⁻¹ | K obs / 1 [4]: 170 M⁻¹ s⁻¹
C[C@H](NC(=O)OC(C)(C)C)C(=O)N[C@@H](C)C(=O)Nc1ccc2c(Cl)c(OCCBr)oc(=O)c2c1 | 230000 M⁻¹ s⁻¹ | 1670 M⁻¹ s⁻¹ | K obs / 1 [4]: 46 M⁻¹ s⁻¹
